SR-BI DiI inh = mouse SR-BI HDL lipid transfer inhibition; ldlA[mSR-BI] CHO cells, DiI-HDL uptake fluorescence, 3 h; 0.96% of 320,000 active; inhibition, % at 12.5 µM; Q61009;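 active = mean replicate inhibition of at least 70% and a set share of replicates each scoring 70 or more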;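 note: 0% = median of neutral control wells and 100% = median of positive control wells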
Target sequence (Q61009 whole entry, looked up): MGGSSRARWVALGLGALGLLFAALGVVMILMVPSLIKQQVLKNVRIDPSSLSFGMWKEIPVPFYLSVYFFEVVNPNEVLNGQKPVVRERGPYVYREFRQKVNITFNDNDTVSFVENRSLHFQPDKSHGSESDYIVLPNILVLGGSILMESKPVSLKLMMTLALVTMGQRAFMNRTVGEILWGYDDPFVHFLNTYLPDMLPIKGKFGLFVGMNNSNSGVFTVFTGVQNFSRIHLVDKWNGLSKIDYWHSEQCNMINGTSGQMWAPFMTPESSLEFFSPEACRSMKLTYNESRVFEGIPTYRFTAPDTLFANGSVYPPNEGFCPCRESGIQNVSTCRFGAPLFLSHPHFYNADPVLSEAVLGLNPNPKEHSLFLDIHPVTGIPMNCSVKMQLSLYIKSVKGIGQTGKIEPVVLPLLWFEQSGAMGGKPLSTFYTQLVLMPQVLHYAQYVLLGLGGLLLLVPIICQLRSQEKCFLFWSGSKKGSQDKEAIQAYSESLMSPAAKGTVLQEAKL
HIF activator = HIF pathway transcriptional activation. U2OS HRE-luciferase reporter, luminescence; normalized: DMSO 0%, desferrioxamine 100%. 0.32% of 300,000 active. activation, % at 7.5 µM (by protocol). AID 1910;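 active = mean activation of at least 10% of the iron chelator positive control signal, with at least half of replicates also reaching 10%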
ABCB6 inh MLPCN = blocks the human ABCB6 transporter; K562-ABCB6 porphyrin accumulation, flow cytometry, 1 h; active compounds read low; fluorescence ratio to DMSO, % at 10 µM; 0.19% of 360,000 active; AID 602162;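 active = fluorescence ratio to DMSO below 75%, the collection mean minus 3 SD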;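 note: signal is porphyrin accumulated inside mitochondria; 100% equals median channel fluorescence of DMSO control wells; lower ratio means ABCB6 inhibition with less porphyrin fluorescence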
AHR activator = activates the human aryl hydrocarbon receptor | AHR-responsive luciferase reporter cells, luminescence | activation, % at 5 µM | 2.5% of 320,000 active | AID 2796; in the data active = activation above about 47%;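 note: 0% = vehicle wells and 100% = reference agonist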
SR-BI DiI-HDL act = SR-BI HDL lipid transfer activation. 0.096% of 320,000 active. AID 504775. CHO ldlA[mSR-BI] cells, DiI-HDL uptake fluorescence, 3 h; 100 = double the neutral-control signal. activation, % at 12.5 µM;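 active = mean replicate activation of at least 60% and every replicate at or above 60%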;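 note: 0% = median plate neutral-control signal and 100% = twice that signal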
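Test system: SR-BI-overexpressing, LDLR-lacking CHO cells; Also added: labelled HDL, 10 µg/mL; Measured by: bottom-read cell fluorescence after medium removal, ex 550/em 595 nm; Timing: 3 h uptake period with compound, 37 °C; Buffer or medium: F12, 0.5% BSA, 25 mM HEPES; Doses: single compound concentration, delivered by pin transfer.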
FXN GAA850 act = increases GAA850 frataxin promoter reporter activity; 0.56% of 360,000 active; activation, % at 6 µM; HEK293 lucGAA850 FXN promoter luciferase reporter, 24 h; percent of 10 µM SAHA response;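 active = activation above the average of all compounds screened plus 3 SD, cutoff fixed separately per campaign, cut at about 7.5% in these data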;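 note: 0% = DMSO wells and 100% = 10 µM SAHA wells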
* marks the source's active call; other numbers are inactive results; . = no result shown. An excerpt weighted towards active compounds, which were near 3.9% of everything screened.

SMILES	SR-BI DiI inh	HIF activator	ABCB6 inh MLPCN	AHR activator	SR-BI DiI-HDL act	FXN GAA850 act
CCOC(=O)c1cc(NC(=O)N(CC)C2CCCCC2)c(C)nc1C	76.5*	-0.5	96.0	2.3	-76.5	-2.6
O=C1/C(=C/c2cccs2)N=C(c2cccs2)N1Nc1ccccc1	7.3	0.0	.	-8.6	-7.3	-0.8
NC(=O)N/N=C/c1ccc(-c2cccc(C(F)(F)F)c2)o1	-9.7	2.1	95.0	78.4*	9.7	3.8
COc1ccc(-c2sc3cc4c(cc3c2-c2ccc(OCCN3CCOCC3)cc2)OCO4)cc1	12.2	.	95.0	1.4	-12.2	-1.1
CCc1cc(Cn2nc(-c3ccccc3)cc2C(=O)NCc2cccc(C(F)(F)F)c2)on1	-16.2	-0.8	96.0	2.3	16.2	0.3
O=C(COC(=O)c1cccc(O)c1)NC(=O)Cc1ccccc1	-12.7	-0.2	104.0	-0.3	12.7	1.3
CCn1c(=NC(=O)c2cccc(N3C(=O)CCC3=O)c2)sc2c(OC)ccc(OC)c21	90.7*	0.1	82.0	13.9	-90.7	0.5
Cc1ncc(CO)c(/C=N/NC(=O)c2ccc(O)cc2)c1O	36.5	-0.6	102.0	4.3	-36.5	1.0
COc1ccc(-c2nc3ncccc3o2)cc1NC(=O)c1ccco1	-2.8	0.0	99.0	76.3*	2.8	-1.8
CSc1ncc(Cl)c(C(=O)Nc2cccc(Cl)c2)n1	5.4	0.3	92.0	54.6*	-5.4	0.3
O=C(N/N=C/c1ccccc1)c1cc(-c2ccc3c(c2)OCO3)n[nH]1	14.1	0.7	103.0	88.4*	-14.1	4.6
CC(NC(=O)c1ccccc1Cl)c1ccc(-n2ccnc2)cc1 (configuration not stated)	0.9	-0.2	92.0	53.9*	-0.9	1.0
COc1cccc(C(=O)NCC(=O)N/N=C/c2ccc3c(c2)OCO3)c1	-16.1	-9.6	73.0*	12.0	16.1	1.4
CCC(Sc1nc2n[nH]c(C)c2c(=N)n1-c1cccc(Cl)c1)C(=O)NCCOC (configuration not stated)	22.8	-0.7	96.0	63.2*	-22.8	-3.4
CCOc1ccc(C(=O)NCC(=O)NCCSc2ccc(Br)cc2)cc1OCC	87.3*	.	91.0	.	-87.3	2.2
Cn1cnnc1SCC(=O)c1c[nH]c2ccccc12	2.7	0.9	100.0	66.8*	-2.7	-0.9
O=C(C[n+]1cc(Br)cc2ccccc21)c1ccc(Cl)cc1	42.9	-1.3	144.0	72.6*	-42.9	2.4
CC(=NNC(=S)N1CC2CCC(CC2)C1)c1ccccn1	.	.	94.0	.	.	-6.7
CCOc1cc(NC(=S)NCCCN2CCOCC2)c(OCC)cc1NC(=O)c1ccco1	-7.5	-0.4	92.0	5.7	7.5	3.6
CC(C)(C)c1ccc(N2C(=N)SCC2=O)cc1	0.1	-0.3	104.0	11.8	-0.1	1.1
CN(C)c1ccc(-c2nc3ccccn3c2/N=C/c2ccc(Br)cc2)cc1	100.9*	-0.4	99.0	47.1*	-100.9	2.4
COC(=O)c1cc2c(-c3ccccc3)cc3ccccn3c-2c1C(=O)OC	84.5*	-0.7	106.0	11.3	-84.5	1.2
O=C(N/N=C/c1ccccc1O)c1cccc(C(F)(F)F)c1	136.3*	40.6*	99.0	8.1	-136.4	-8.2
NNc1nc(-c2ccccc2)cc(-c2ccc(Br)cc2)n1	9.2	-0.9	102.0	69.2*	-9.2	0.8
C/C(CCc1oc2ccc(Cl)cc2c1-c1ccc(C)o1)=N\O	47.8	-0.4	89.0	29.2	-47.8	-0.2
SMILES	SR-BI DiI inh	HIF activator	ABCB6 inh MLPCN	AHR activator	SR-BI DiI-HDL act	FXN GAA850 act
O=C1NC(=S)NC(=O)C1Nc1ccc(Cl)cc1	2.3	.	96.0	.	-2.3	2.5
Cc1cc(NC(=O)CSCC(=O)N(C)Cc2ccc(F)cc2)no1	6.2	-0.2	97.0	-1.3	-6.2	0.1
CCOC(=O)N1CCN(C(=O)c2ccc(S(=O)(=O)Nc3ccc(C)cc3)cc2)CC1	-3.8	.	96.0	0.1	3.8	1.5
Cc1ccc(C(=O)c2cc([N+](=O)[O-])ccc2N2CCCCC2)c(C)c1	74.9*	0.8	95.0	12.4	-74.9	-1.1
CN(C)C(=O)N1CCCC(C(=O)NCc2cccs2)C1 (configuration not stated)	-37.1	-0.2	95.0	-0.3	37.1	0.6
O=C(NCCN1CCCCC1)c1cccc2c1C(=O)c1ccc(N3CCCC3)cc1S2(=O)=O	0.9	.	197.0	2.4	-0.9	-1.1
CSc1c(CC(=O)Nc2ccccc2)n(C)c2ccccc12	20.7	1.2	108.0	58.4*	-20.7	-2.3
COc1ccc(NC(=O)C(CC(C)C)NC(=O)C2CCCCC2)c(OC)c1 (configuration not stated)	82.3*	-1.1	96.0	4.9	-82.3	-1.0
O=C(COC(=O)c1cc([N+](=O)[O-])ccc1N1CCOCC1)c1ccccc1Cl	67.7	0.4	101.0	7.8	-67.7	2.9
Cc1ccc(NP(=O)(c2ccc(N(C)C)cc2NC(=O)c2cccs2)N2CCOCC2)cc1Cl (configuration not stated)	-11.9	-0.5	102.0	50.0*	11.9	-0.2
COc1ccc(NC(=O)CSc2nc(N)c(C(=O)Nc3ccc(N(C)C)cc3)s2)cc1	49.1	2.5	99.0	49.7*	-49.1	1.4
Cn1c(COc2ccc3ccccc3c2)nnc1SCC(N)=O	-1.4	-0.7	103.0	0.7	1.4	0.4
OC(COCc1ccccc1)CN1CCN(Cc2ccc3c(c2)OCO3)CC1 (configuration not stated)	-14.8	0.1	92.0	-1.9	14.8	3.3
CNC(=S)N(CCc1c(C)[nH]c2ccc(C)cc12)Cc1ccco1	16.4	0.0	95.0	54.6*	-16.4	-1.6
CCn1c(-c2ccc(N(C)C)cc2)nc2ccccc21	26.3	2.1	94.0	54.2*	-26.3	6.0
O=C(Nc1cccnc1)c1ccc2ccccc2c1O	-5.6	2.8	96.0	47.7*	5.6	3.6
CC(OC(=O)c1cccc(S(=O)(=O)N(C)C)c1)C(=O)NCC(=O)Nc1ccc(F)c(F)c1F (configuration not stated)	17.9	.	100.0	.	-17.9	0.5
COCCN(Cc1ccccc1)C(=O)c1cc(-c2ccc(OC)c(OC)c2)nc2ccccc12	48.0	0.3	98.0	28.9	-48.0	-0.3
CCOC(=O)C1=C(COC(=O)/C=C/c2ccc(OC)c(OC)c2)NC(=O)NC1C (configuration not stated)	66.2	-6.6	93.0	17.9	-66.2	5.8
CCc1noc(C)c1C(=O)Nc1nc2c(C)cccc2s1	9.9	0.6	102.0	12.9	-9.9	1.2
Cc1c(Cl)cccc1NC(=O)Nc1cc(C(C)(C)C)nn1C	20.6	0.5	90.0	5.8	-20.6	-1.8

Bioassay records from PubChem.
